Compounds with a hit are over-represented: about 3% of the library has one in this group of screens.
HTR1A agonist: human 5-HT1a receptor agonists, primary screen, cell-based, CHO, Ga15 NFAT-bla reporter; CHO 5-HT1a Ga15 NFAT-bla reporter, FRET ratio; 0% basal, 100% maximal reference agonist; activation, % at 10 µM; 65,000 tested, 0.56% active; AID 567, 2006;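 active = activation above the screen-wide mean activation plus 3 SD, cut at about 19% in these data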;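 also: 0% = DMSO wells and 100% = 5-CT at EC100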
5-HT1A blocker: human 5-HT1a receptor antagonists, primary screen, cell-based, CHO, Ga15 NFAT-bla reporter; 5-hydroxytryptamine receptor 1A (Homo sapiens), P08908; 62,000 tested, 0.68% active; CHO 5-HT1a Ga15 NFAT-bla reporter, antagonist mode; inhibition, % at 10 µM;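 active = inhibition above the mean of all tested compounds plus 3 SD, cut at about 43% in these data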;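 also: receptor stimulated by 5-CT agonist at 100 nM near EC80; beta-lactamase reporter measured by ratiometric fluorescence of a cleavable substrate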
S1P1 ag-PAM: S1P1 agonists and agonism potentiators, primary screen, cell-based, primary and confirmation screens, CRE-bla reporter | Sphingosine 1-phosphate receptor 1 (Homo sapiens), P21453 | S1P1 CRE-bla cells, forskolin, beta-lactamase FRET, potentiator mode; S1P1 agonist co-added at EC20, 2 nM; 100% = saturating reference agonist, 0% = basal | activation, % at 9.5 µM | 56,000 tested, 0.57% active | AID 449, 2006;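 active = activation above a cutoff set at the mean activation of all tested compounds plus 3 SD, cut at about 54% in these data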;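 also: forskolin at 4 µM as EC80 and the EC20 agonist is SEW2871; 100% = SEW2871 at its EC100 plus forskolin at EC80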
Target sequence (P21453 whole entry, looked up): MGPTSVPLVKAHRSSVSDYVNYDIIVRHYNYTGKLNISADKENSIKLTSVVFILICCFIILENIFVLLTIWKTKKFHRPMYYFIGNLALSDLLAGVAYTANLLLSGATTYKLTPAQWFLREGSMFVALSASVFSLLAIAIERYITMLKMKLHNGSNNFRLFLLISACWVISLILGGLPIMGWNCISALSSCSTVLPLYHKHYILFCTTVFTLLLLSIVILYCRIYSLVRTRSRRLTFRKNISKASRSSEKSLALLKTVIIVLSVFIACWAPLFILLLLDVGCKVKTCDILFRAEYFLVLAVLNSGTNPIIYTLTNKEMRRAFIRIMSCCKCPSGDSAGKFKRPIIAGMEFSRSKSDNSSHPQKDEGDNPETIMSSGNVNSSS
S1P3 ag: human S1P3 receptor agonists, primary screen, cell-based, primary and confirmation, NFAT-BLA reporter; activation, % at 4.5 µM; AID 373, 2006; Sphingosine 1-phosphate receptor 3 (Homo sapiens), Q99500; 60,000 tested, 0.1% active; S1P3 NFAT-BLA reporter cells, agonism, FRET ratio; relative to 1 µM S1P, basal subtracted;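 active = activation above the screen-wide mean plus 3 SD, cut at about 4.5% in these data, passing the limit was not always enough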
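Benchmarks: high control 1 µM S1P / System: stable CHO line with human S1P3, Gα16, NFAT-BLA reporter / Dosing: single compound concentration, 4.5 µM final / Timing: 4 h compound at 37 °C, 2 h substrate at RT / Measured by: FRET β-lactamase substrate fluorescence, excitation 405 nm, 460/535 nm emission ratio, background-subtracted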
5HT1E ag: 5-HT1E receptor agonists, primary screen, cell-based, HTS | 5-hydroxytryptamine receptor 1E (Homo sapiens), P28566 | CHO 5-HT1E Ga15 NFAT-bla reporter, FRET; 0% DMSO wells, 100% control agonist wells | activation, % at 6 µM | 65,000 tested, 0.69% active;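 active = activation above a set limit, the screen-wide mean activation plus 3 SD, cut at about 8.5% in these data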;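 also: 100% = positive control agonist at 1 µM giving full maximal response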
HTR1E antagonist: 5-HT1E receptor antagonists, primary screen, cell-based, HTS; 65,000 tested, 0.99% active; CHO 5-HT1E Ga15 NFAT-bla reporter, FRET, antagonist; inhibition, % at 6 µM;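 active = inhibition above a set limit, the mean inhibition across every tested compound plus 3 SD, cut at about 29% in these data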;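 also: signal is the 460 over 535 nm emission ratio of beta-lactamase substrate; 0% = agonist plus DMSO wells and 100% = wells without agonist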
Active calls of the source: *; · = no result given.

SMILES | HTR1A agonist | 5-HT1A blocker | S1P1 ag-PAM | S1P3 ag | 5HT1E ag | HTR1E antagonist
S=C(Nc1ccccn1)c1ccccn1 | 3.0 | 3.8 | -22.4 | -0.6 | -0.9 | 33.1*
CCOC(=O)c1c(NC(=O)CSc2n[nH]c(-c3ccco3)n2)sc(C)c1C | 1.5 | 22.5 | -2.1 | -0.2 | -0.5 | 43.6*
COc1ccc(Oc2ccc(S(=O)(=O)N3CCCCC3)cc2S(=O)(=O)N2CCCCC2)cc1 | 0.0 | -25.8 | · | · | -0.3 | 11.3
O=C(c1cccc(C(=O)N2CCN(c3ccccc3F)CC2)c1)N1CCN(c2ccccc2F)CC1 | 1.2 | 2.6 | · | -0.3 | 0.1 | -4.7
COc1ccc(-c2nn3c(-c4cccc(C)c4)nnc3s2)cc1OC | 3.4 | -18.6 | -67.5 | -0.2 | 2.5 | 18.0
CC(C)n1c2ccccc2c2nc3ccccc3nc21 | 5.2 | 5.9 | -37.8 | 0.2 | 0.1 | 32.3*
CCOC(=O)N1CCN(c2nnnn2-c2ccccc2)CC1 | -0.6 | 10.9 | · | -0.5 | 0.8 | -1.9
Cc1ccc(C)c(NC(=O)CSc2nnc(-c3ccccc3)n2N)c1 | 1.1 | -2.9 | · | · | -1.3 | 6.0
CCCC(=O)NC(c1ccco1)c1cc(Cl)c2cccnc2c1O (configuration not stated) | -5.0 | 28.7 | 28.5 | -2.0 | -1.3 | 5.2
CCN(CC)CCOC(=O)c1cccc(Br)c1 | 0.1 | 13.5 | 17.8 | -0.8 | 11.1* | 0.8
CC(C)CNC(=O)C1CCN(c2ccc(S(=O)(=O)N3CCOCC3)cc2Cl)CC1 | 1.1 | 8.1 | 23.6 | -0.8 | -0.5 | 12.6
CC1CCCCC1NS(=O)(=O)c1ccc(S(=O)(=O)NCc2ccncc2)cc1 (configuration not stated) | 2.1 | 9.7 | 48.3 | -1.4 | 0.1 | 17.9
Cc1sc2nc3c(C(=O)N4CCN(c5ncccn5)CC4)cccn3c(=O)c2c1C | -0.3 | 6.7 | · | · | -1.4 | -8.4
Cc1cccc(-c2nc(CS(=O)CC(=O)NC3CCCC3)c(C)o2)c1 (configuration not stated) | 36.8* | -3.4 | 13.0 | -0.9 | -0.1 | 13.2
O=C1CC(C(=O)Nc2ccccc2)C2(CCCC2)O1 (configuration not stated) | -0.5 | 1.3 | · | · | 14.2* | 0.7
CCCc1nc(N)c(C#N)c(N)c1C#N | -1.8 | -9.1 | -95.7 | -0.1 | 0.3 | 29.0*
O=C(Nc1cccc(S(=O)(=O)C(F)F)c1)c1ccc(S(=O)(=O)N2CCOCC2)cc1 | 1.9 | 0.1 | -1.2 | -0.9 | -0.5 | -4.2
CCSc1nc2cc(C(=O)OC)ccc2c(=O)n1CC | -1.5 | 2.2 | · | -0.3 | 0.1 | -8.1
C=CCn1c2ccccc2c2nnc(SCCCn3c(=O)[nH]c4ccccc43)nc21 | 10.4 | 47.6* | · | · | 0.8 | 21.5
Cc1c(C(=O)OC2CCCC2)[nH]c2c1C(=O)CC(c1ccco1)C2 (configuration not stated) | 0.2 | 61.8* | 33.6 | -1.1 | -0.9 | 84.8*
COc1cc(C)c(N)cc1C(C)C | 0.6 | -4.6 | -8.8 | 0.1 | 23.4* | -4.9
COc1ccc(C2C=C(c3cccs3)Nc3nc(CCCO)nn32)cc1 (configuration not stated) | -5.2 | 28.3 | 27.0 | -0.4 | -1.4 | 37.3*
CCOC(=O)c1c(-c2ccc(C)o2)csc1NC(=O)CSc1nnc(C)s1 | 1.9 | 55.6* | -36.4 | -0.8 | 2.1 | 16.8
O=C(CSc1nnc(Cc2cccs2)n1Cc1ccco1)Nc1cc(Cl)cc(Cl)c1 | 3.4 | 45.6* | 7.1 | -0.1 | 1.2 | -5.9
Cn1c(-c2ccccc2)cc2c3no[n+]([O-])c3ccc21 | 2.4 | 44.5* | 37.6 | -2.4 | -0.2 | 34.1*

Screens deposited in PubChem BioAssay by The Scripps Research Institute Molecular Screening Center.
